PAFAH2 inh: PAFAH2 enzyme inhibitors, primary screen, biochemical, fluorescence polarization, human; AID 492956, 2010; Platelet-activating factor acetylhydrolase 2, cytoplasmic (Homo sapiens), Q99487; recombinant PAFAH2, FP-rhodamine activity probe; 0.99% of 340,000 active; inhibition, % at 3.39 µM;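 active means inhibition above the mean over all tested compounds plus 3 SD, cut at about 30% in these data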;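 further: inhibitors block probe labeling of enzyme so polarization drops; 0% = enzyme with DMSO and 100% = wells lacking PAFAH2 protein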
pPAFAH inh: pPAFAH enzyme inhibitors, primary screen, biochemical, fluorescence polarization, human; Platelet-activating factor acetylhydrolase (Homo sapiens), Q13093; recombinant pPAFAH, FP-rhodamine probe fluorescence polarization; inhibition, % at 3.39 µM; 1.5% of 330,000 active; AID 463082, 2010;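 active means inhibition above the mean inhibition across the screen plus 3 SD, cut at about 25% in these data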;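 further: inhibitors block binding of the rhodamine activity-based probe so polarization drops; 0% = enzyme with DMSO and 100% = wells lacking pPAFAH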
RBBP9 inhibitor: human RBBP9 inhibitors, primary screen, biochemical, fluorescence polarization, FP-Rh probe, HTS; Serine hydrolase RBBP9 (Homo sapiens), O75884; recombinant RBBP9; inhibition, % at 7.94 µM; 0.2% of 220,000 active;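 active means inhibition above the campaign mean of all tested compounds plus 3 SD, cut at about 14% in these data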;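 further: plate controls were DMSO wells with RBBP9 for no effect and wells lacking RBBP9 protein for full effect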
Target sequence (O75884 whole entry, looked up): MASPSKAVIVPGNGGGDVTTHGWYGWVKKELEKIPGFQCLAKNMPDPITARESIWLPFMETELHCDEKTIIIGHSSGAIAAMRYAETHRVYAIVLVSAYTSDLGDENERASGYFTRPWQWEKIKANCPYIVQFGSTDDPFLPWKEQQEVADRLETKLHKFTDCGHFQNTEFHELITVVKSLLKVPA
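System: RBBP9 protein / Quantity: 2.5 µM RBBP9 dispensing solution, before mixing / Also added: Serine-hydrolase probe FP-Rh, 375 nM pre-mixing / Dosing: 7.94 µM single dose, 0.794% DMSO / Timing: enzyme-compound preincubation 30 min, then probe labeling 45 min, 25 °C / Signal: FP readout at 525/598 nm / Controls: DMSO-treated enzyme wells and wells lacking RBBP9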
PAFAH1B3 inh: PAFAH1B3 enzyme inhibitors, primary screen, biochemical, fluorescence polarization, human; 0.28% of 340,000 active; recombinant PAFAH1B3, FP-rhodamine probe; inhibition, % at 3.39 µM;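 active means inhibition above the screen-wide average of all tested compounds plus 3 SD, cut at about 25% in these data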;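 further: 0% = enzyme with DMSO only and 100% = wells lacking PAFAH1B3 protein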
PAFAH1B2 FP inh: PAFAH1B2 enzyme inhibitors, primary screen, biochemical, fluorescence polarization, human | inhibition, % at 3.39 µM | recombinant PAFAH1B2, FP-rhodamine activity probe | 1.2% of 340,000 active;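 active means inhibition above the mean of all tested compounds plus 3 SD, cut at about 24% in these data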;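 further: 0% = enzyme with DMSO and 100% = wells lacking PAFAH1B2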
Target sequence (P68402 whole entry, looked up): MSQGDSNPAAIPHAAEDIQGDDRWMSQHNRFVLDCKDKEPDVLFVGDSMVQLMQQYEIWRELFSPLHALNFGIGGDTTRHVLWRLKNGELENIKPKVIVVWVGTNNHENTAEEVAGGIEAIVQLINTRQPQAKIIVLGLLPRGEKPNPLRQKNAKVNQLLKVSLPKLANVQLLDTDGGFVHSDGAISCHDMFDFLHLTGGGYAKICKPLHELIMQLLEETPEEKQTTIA
PAFAH2 confirm: PAFAH2 enzyme inhibitors, confirmation, biochemical, fluorescence polarization, human; shares compounds with PAFAH2 inh; recombinant PAFAH2, FP-rhodamine activity probe; inhibition, % at 3.39 µM; 65% of 2,300 active;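 active means mean inhibition over three repeats above a set limit taken from the earlier primary screen, cut at about 30% in these data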;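 further: inhibitor blocks binding of rhodamine activity probe so polarization falls; 0% = enzyme with DMSO and 100% = wells lacking PAFAH2 protein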
PAFAH1B3 conf FP: PAFAH1B3 enzyme inhibitors, confirmation, biochemical, fluorescence polarization, human | shares compounds with PAFAH1B3 inh | recombinant PAFAH1B3, FP-Rh activity-based probe | inhibition, % at 3.39 µM | 30% of 390 active;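 active means average inhibition over triplicate runs above the hit cutoff set in the earlier primary screen, cut at about 25% in these data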;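 further: 0% = enzyme with DMSO and 100% = wells lacking PAFAH1B3 protein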
* hit, by the source's call; x = no result shown. An excerpt weighted towards active compounds, which were near 2.7% of everything screened.

SMILES	PAFAH2 inh	pPAFAH inh	RBBP9 inhibitor	PAFAH1B3 inh	PAFAH1B2 FP inh	PAFAH2 confirm	others
O=C1NC(=O)C(Cc2ccccc2)(Cc2ccccc2)C(=O)N1	6	x	x	12	6	x
O=C1CNC(c2ccccc2Cl)c2cc(Br)ccc2N1 (stereo unspecified)	4	-3	x	5	1	x
O=C(O)CCCc1ccc(N(CCCl)CCCl)cc1	-4	1	-7	-9	6	x
NC(=O)Nc1ccc(C(=O)OCC(=O)Nc2ccc(Cl)cc2C(=O)c2ccccc2)cc1	70*	3	-19	-4	-1	52*
O=S1(=O)N(CCN2CC=C(c3c[nH]c4cc(F)ccc34)CC2)c2cccc3c2N1CCC3	0	-1	x	6	2	x
Cc1oc(-c2ccccc2Cl)nc1CN1C(=O)CN=C(c2ccccc2)c2ccccc21	9	-1	-7	2	2	x
CCc1ccc2c(CN3CC=C(c4ccccc4)CC3)cc(=O)oc2c1	-3	2	-4	27*	2	x	PAFAH1B3 conf FP=6
O=C(Cc1ccccc1)OCC(=O)N1CCN(S(=O)(=O)c2ccc(Cl)cc2)CC1	11	20	x	7	19	x
CCC(C)n1c(O)c(C=NCCc2ccccc2)c(=O)[nH]c1=S (stereo unspecified)	47*	11	-5	2	2	45*
CCC(C)n1c(O)c(/C=N/Nc2ccccc2)c(=O)[nH]c1=S (stereo unspecified)	40*	9	-4	4	7	8
Cc1ccc(N=Cc2c(O)n(-c3ccc(C)cc3)c(=O)[nH]c2=O)cc1	6	6	x	4	6	x
O=[N+]([O-])c1cccc(C2N3CCCN23)c1 (stereo unspecified)	-8	-2	1	7	5	x
O=C1NC(=O)C(CCc2ccncc2)(CCc2ccncc2)C(=O)N1C1CCCCC1	1	5	1	7	0	x
C=CCn1c(O)c(C(C)=O)c(=O)[nH]c1=O (tested in a mixture with another compound)	-2	1	-3	2	5	x
COc1ccc(N=C(C)c2c(O)n(C)c(=O)n(C)c2=O)c(OC)c1	1	-6	1	11	2	x
Oc1cccc2nc3ccccc3nc12	14	12	-2	35*	2	x	PAFAH1B3 conf FP=10
Cc1cccc(N2C(=O)NC(=O)/C(=C\c3cc(C)n(-c4sc5c(c4C#N)CCCC5)c3C)C2=O)c1C	33*	9	-3	8	3	22
CCC(C)n1c(O)c(C=NCC2CCCO2)c(=O)[nH]c1=S (stereo unspecified)	51*	9	-1	-7	2	38*
CCOc1ccc(N2C(=O)/C(=C\c3cccs3)C(=O)NC2=S)cc1	x	-1	-7	x	x	x
O=S(=O)(c1ccc(O)cc1)c1ccc(O)cc1	-3	3	x	8	4	x
CCC(C)NC(=O)c1c(N)n(CCCOC)c2nc3ccccc3nc12 (stereo unspecified)	9	18	-11	62*	18	x	PAFAH1B3 conf FP=19
O=C1NC(=O)N(C2CCCCC2)C(=O)C1C1c2ccccc2C(=O)N1Cc1ccccc1 (stereo unspecified)	45*	4	5	-5	17	41*
CCC(C)n1c(O)c(C=NCCN2CCOCC2)c(=O)[nH]c1=S (stereo unspecified)	25	7	-5	7	3	x
Cc1cc(/C=C2/C(=O)NC(=O)N(Cc3ccco3)C2=O)c(C)n1-c1ccccc1O	32*	11	-2	8	5	26
CCC(C)n1c(O)c(/C=N/NC(=O)c2ccncc2)c(=O)[nH]c1=S (stereo unspecified)	58*	6	-12	5	1	62*
SMILES	PAFAH2 inh	pPAFAH inh	RBBP9 inhibitor	PAFAH1B3 inh	PAFAH1B2 FP inh	PAFAH2 confirm	others
CCOC(=O)c1c(N)n(CCN2CCCCC2)c2nc3ccccc3nc12	8	-1	-1	-6	2	x
COc1cc2c(cc1O)[C@@H]1Cc3ccc(OC)c(O)c3CN1CC2	6	0	x	37*	8	x	PAFAH1B3 conf FP=11
C=CCN1C(=O)NC(=O)C(Cc2ccc(OC)c(OC)c2)C1=O (stereo unspecified)	4	8	-5	7	2	x
Cc1cccc(N2C(=O)NC(=O)/C(=C\c3ccc4c(c3)CCCN4Cc3ccccc3)C2=O)c1	33*	11	-18	-19	0	37*
CCCCC(=O)N/N=C/c1c(O)n(Cc2ccco2)c(=O)[nH]c1=O	4	4	-4	2	6	x
CC12CCC(=O)C=C1CCC1C2CCC2(C)C(O)CCC12 (stereo unspecified)	34*	0	-4	5	-2	-5
Cc1ccc(N2C(=O)NC(=O)/C(=C\c3cccn3C(C)(C)C)C2=O)cc1	43*	1	3	15	1	29
O=C(N/N=C/C1C(=O)NC(=S)N(c2ccccc2)C1=O)c1cc(Br)c(O)c(Br)c1 (stereo unspecified)	37*	24	4	8	20	27
O=C1NC(=O)N(c2ccccc2)C(=O)/C1=C\c1ccc([N+](=O)[O-])o1	x	19	-12	x	x	x
C=CCN1CC[C@]23c4c5ccc(O)c4OC2C(=O)CC[C@@]3(O)C1C5 (stereo partly specified)	-1	1	0	3	10	x
O=P(Oc1ccccc1)(Oc1ccccc1)C(O)c1ccccc1 (stereo unspecified)	30*	3	x	4	2	16
CCCCn1c(NS(=O)(=O)c2ccccc2)c(C(=O)OCC)c2nc3ccccc3nc21	14	18	-8	51*	24	x	PAFAH1B3 conf FP=5

Screening results (PubChem BioAssay)
